The text below walks through data of ChEMBL document CHEMBL1124060, “2-Ethynylbenzenealkanamines. A new class of calcium entry blockers” (1988).

Assay type in all cases: functional
The species named for test [1] is Cavia porcellus. The test can be described thus: Concentration needed to achieve a 75% increase in coronary blood flow in 'Langendorff', guinea pig heart (in vitro negative inotropic activity). The method, boiled down:
(§1)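 Isolated Langendorff-perfused guinea pig hearts infused with a range of drug concentrations; force (g), rate (beats/min) and coronary flow (mL/min) recorded. A linear regression of percent-control flow gives C175, the micromolar concentration raising flow to 175% of control, reported only if within the tested range. Raw data analysed by paired t tests.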

For test [2], the species on record is Cavia porcellus. Briefly: Concentration needed to achieve a 75% increase in coronary blood flow in 'Langendorff', guinea pig heart (in vitro Negative inotropic potency). The gist of the method:
as §1

The species named for test [3] is Cavia porcellus. Briefly: Concentration needed to elicit a 75% increase beyond control in coronary flow in ''Langendorff'', guinea pig heart (in vitro). The method, boiled down: as §1
Test [4] has as its system Rattus norvegicus. Briefly: Ability to lower blood pressure in the spontaneously hypertensive rat (SHR) at 1 mg/kg (p.o.). The settings on record: route oral. The gist of the method: (§2)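 Spontaneously hypertensive rats dosed orally at the stated dose; read-out is the maximum fall in blood pressure (mmHg), with significance shown as P.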
The species named for test [5] is Oryctolagus cuniculus. Briefly: In vitro inhibition of development of isometric tension, in response to norepinephrine (NE, 10 uM) in rabbit aorta expressed as percent change from control. The gist of the method:
(§3)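 Test compounds at 10 μM; tension and calcium influx each expressed as % change from control, measured against KCl ([…]) or NE (10 μM) stimulus.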

Test [6] is filed under the species Oryctolagus cuniculus. Briefly: Inhibition of [Ca2+] influx in response to a stimulus of KCL (60 uM) expressed as percent change from control. The method, boiled down: as §3
For test [7], the system named is Rattus norvegicus. The test can be described thus: Ability to lower blood pressure in the spontaneously hypertensive rat (SHR) at 10 mg/kg (p.o.). The settings on record: route oral. The gist of the method:
as §2

Test [8] is filed under the species Oryctolagus cuniculus. The test can be described thus: In vitro inhibition of development of isometric tension, in response to KCl (60 uM) in rabbit aorta expressed as percent change from control. The method, boiled down:
as §3

The species entered for test [9] is Oryctolagus cuniculus. The test can be described thus: Inhibition of [Ca2+] influx in response to a stimulus of norepinephrine (NE, 10 uM) expressed as percent change from control. The gist of the method:
as §3

Test [10] concerns Rattus norvegicus. Briefly: Ability to lower blood pressure in the spontaneously hypertensive rat (SHR) at 3 mg/kg (p.o.). The following applies: route oral. The gist of the method: as §2
Test [11] is filed under the species Oryctolagus cuniculus. The test can be described thus: Inhibition of [Ca2+] influx in response to a stimulus of norepinephrine (NE, 10 uM). The method, boiled down: as §3
Test [12] is filed under the species Oryctolagus cuniculus. Briefly: Inhibition of [Ca2+] influx in response to a stimulus of KCL (60 uM). The method, boiled down:
as §3

The species entered for test [13] is Oryctolagus cuniculus. The test can be described thus: In vitro inhibition of development of isometric tension, in response to norepinephrine (NE, 10 uM) in rabbit aorta. The gist of the method: as §3
Test [14] is filed under the species Oryctolagus cuniculus. The test can be described thus: In vitro inhibition of development of isometric tension, in response to KCl (60 uM) in rabbit aorta. The gist of the method:
as §3

Test [15] relates to Rattus norvegicus. Briefly: Ability to lower blood pressure in the spontaneously hypertensive rat (SHR) at 100 mg/kg (p.o.). The settings on record: route oral. The gist of the method: (§4)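 Spontaneously hypertensive rats were given a single oral dose of the compound. The read-out was the maximum fall in blood pressure, in mmHg, after that dose. A P value for significance was reported with each value.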

The test system of test [16] is Rattus norvegicus. Briefly: Ability to lower blood pressure in the spontaneously hypertensive rat (SHR) at 29 mg/kg (p.o.). The following applies: route oral. The method, boiled down:
as §4

In test [17] the test system is Rattus norvegicus. The test can be described thus: Ability to lower blood pressure in the spontaneously hypertensive rat (SHR) at 30 mg/kg (p.o.). The following applies: route oral. The method, boiled down: as §4

In the case of `COc1ccc(C#Cc2ccccc2)c(CC(C)N(C)CCc2ccc(OC)c(OC)c2)c1` (stereo not drawn), the “Contractile force, % of control” value in the test filed under Cavia porcellus [1] is on record as 70%. Also, in the test filed under Cavia porcellus [2], the “P (Ei)” value is on record as less than 0.05. Also, in the test listed under Cavia porcellus [3], the C175 stood at 0.025 µM. The “Max fall in blood pressure” value with Rattus norvegicus [4] is listed as 53 mmHg.

As to `COc1cc(CCNC(C)Cc2cc(OC)ccc2C#Cc2ccccc2)cc(OC)c1` (stereo not drawn), in the test filed under Cavia porcellus [1], the “Contractile force, % of control” value is recorded as 120%. Also, in the test listed under Cavia porcellus [2], the “P (Ei)” value amounted to 0.026. The Change in the test filed under Oryctolagus cuniculus [5] is on record as -13%; in the test listed under Oryctolagus cuniculus [6] it was -42%; in the test filed under Oryctolagus cuniculus [8], -15%; in the test filed under Oryctolagus cuniculus [9], -23%. In addition, in the test with Rattus norvegicus [7], the “Max fall in blood pressure” value worked out at 36 mmHg. For the same compound, the C175 in the test filed under Cavia porcellus [3] turned out to be 0.00075 µM.

For `COc1cc(CCN(C)C(C)Cc2cc(OC)ccc2C#Cc2ccccc2)cc(OC)c1` (stereo not drawn), the “Contractile force, % of control” value in the test listed under Cavia porcellus [1] is reported as 100%. The “P (Ei)” value in the test listed under Cavia porcellus [2] worked out at 0.5. Further, in the test on Rattus norvegicus [10], the “Max fall in blood pressure” value stood at 66 mmHg. Also, the Change in the test listed under Oryctolagus cuniculus [11] was -10%; in the test filed under Oryctolagus cuniculus [12], -41%; in the test listed under Oryctolagus cuniculus [13], -22%; in the test filed under Oryctolagus cuniculus [14] it was -68%. The compound also came in with a C175 in the test filed under Cavia porcellus [3] of 0.0025 µM.

As to `COc1ccc(C#Cc2ccccc2)c(CC(C)N(C)CCc2ccc(Cl)c(Cl)c2)c1` (stereo not drawn), the “Contractile force, % of control” value in the test filed under Cavia porcellus [1] was determined as 90%. Also, in the test listed under Cavia porcellus [2], the “P (Ei)” value is greater than 0.5. In the test listed under Cavia porcellus [3], this compound had a C175 of 0.004 µM. Also, in the test on Rattus norvegicus [4], the “Max fall in blood pressure” value came to 67 mmHg.

Turning to `COc1ccc(C#Cc2ccccc2)c(CCCN(C)CCc2ccc(OC)c(OC)c2)c1`, in the test listed under Cavia porcellus [1], the “Contractile force, % of control” value is on record as 85%. The “P (Ei)” value in the test listed under Cavia porcellus [2] is on record as less than 0.05. Besides, the C175 in the test listed under Cavia porcellus [3] was 3 µM. In addition, in the test on Rattus norvegicus [15], the “Max fall in blood pressure” value was found to be 62 mmHg.

As to `CCCCC#Cc1ccc(OC)cc1CCCN(C)CCc1ccc(OC)c(OC)c1`, the “Contractile force, % of control” value in the test filed under Cavia porcellus [1] came out at 100%. Besides, in the test listed under Cavia porcellus [2], the “P (Ei)” value is given as greater than 0.5. In the test filed under Cavia porcellus [3], the C175 worked out at 0.2 µM. Also, the “Max fall in blood pressure” value in the test with Rattus norvegicus [15] was found to be 35 mmHg.

For the compound `COc1ccc(C#Cc2ccccc2)c(CC(C)NCCc2ccc(Cl)c(Cl)c2)c1` (stereo not drawn), the “Contractile force, % of control” value in the test filed under Cavia porcellus [1] was 115%. Besides, in the test filed under Cavia porcellus [2], the “P (Ei)” value was 0.205. The “Max fall in blood pressure” value in the test on Rattus norvegicus [10] was determined as 43 mmHg. The Change in the test listed under Oryctolagus cuniculus [11] is reported as -23%; in the test listed under Oryctolagus cuniculus [12] it was -21%; in the test filed under Oryctolagus cuniculus [13], -5%; in the test listed under Oryctolagus cuniculus [14], -20%. In addition, in the test filed under Cavia porcellus [3], the C175 turned out to be 0.006 µM.

On to `COc1ccc(C#Cc2ccccc2)c(CC(C)NCCc2ccc(OC)c(OC)c2)c1` (stereo not drawn), for which the “Contractile force, % of control” value in the test listed under Cavia porcellus [1] was 95%. Also, in the test filed under Cavia porcellus [2], the “P (Ei)” value is reported as greater than 0.5. Moreover, the “Max fall in blood pressure” value with Rattus norvegicus [10] is given as 37 mmHg. Further, the Change in the test filed under Oryctolagus cuniculus [11] is given as -27%; in the test filed under Oryctolagus cuniculus [12] it was -46%; in the test filed under Oryctolagus cuniculus [13] it was -45%; in the test listed under Oryctolagus cuniculus [14], -68%. The same compound returned a C175 in the test filed under Cavia porcellus [3] of 0.027 µM.

With `COc1ccc(C#Cc2ccc([S+](C)[O-])cc2)c(CC(C)N(C)CCc2ccc(OC)c(OC)c2)c1` (stereo not drawn), the “Contractile force, % of control” value in the test listed under Cavia porcellus [1] is 10%. Further, the “P (Ei)” value in the test filed under Cavia porcellus [2] is given as less than 0.001. Further, in the test listed under Cavia porcellus [3], the C175 amounted to 3 µM. In addition, the “Max fall in blood pressure” value in the test with Rattus norvegicus [16] was 29 mmHg.

Consider `COc1ccc([C@@H]2Sc3ccccc3N(CCN(C)C)C(=O)[C@@H]2OC(C)=O)cc1` [DILTIAZEM], for which, in the test filed under Cavia porcellus [1], the “Contractile force, % of control” value is recorded as 90%. Moreover, the “P (Ei)” value in the test filed under Cavia porcellus [2] is listed as greater than 0.05. Moreover, the Change in the test filed under Oryctolagus cuniculus [11] is reported as -37%; in the test listed under Oryctolagus cuniculus [12] it was -18%; in the test listed under Oryctolagus cuniculus [13], -8%; in the test listed under Oryctolagus cuniculus [14], -84%. In the test filed under Cavia porcellus [3], this compound yielded a C175 of 0.18 µM. Moreover, the “Max fall in blood pressure” value in the test on Rattus norvegicus [17] amounted to 48 mmHg.

On to `COc1ccc(CCN(C)CCCC(C#N)(c2ccc(OC)c(OC)c2)C(C)C)cc1OC` (stereo not drawn) [VERAPAMIL], for which the “Contractile force, % of control” value in the test filed under Cavia porcellus [1] came to 35%. In addition, the “P (Ei)” value in the test filed under Cavia porcellus [2] was less than 0.001. The Change in the test listed under Oryctolagus cuniculus [11] is on record as -22%; in the test listed under Oryctolagus cuniculus [12] it was -30%; in the test listed under Oryctolagus cuniculus [13] it was -18%; in the test filed under Oryctolagus cuniculus [14], -89%. For the same compound, the C175 in the test filed under Cavia porcellus [3] was found to be 0.1 µM. In addition, in the test with Rattus norvegicus [17], the “Max fall in blood pressure” value came out at 67 mmHg.
